{
  "source": "ChEMBL document CHEMBL1124254",
  "about": "“Pumiliotoxin alkaloids: relationship of cardiotonic activity to sodium channel activity and phosphatidylinositol turnover” (1988)",
  "format_in_all_cases": "functional",
  "key": {"[1]": {"species": "Cavia porcellus", "assay": "Cardiotonic activity was measured in guinea pig atria at 54 uM concentration; Ranking", "outline": "(§1)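 Isolated atria suspended at 37 °C in Tyrode's solution aerated with O2-CO2 (95:5). After at least 1 h equilibration, cumulative dose-response curves for rate and force of spontaneous contractions were built by serial additions of alkaloid in methanol, at least 10 min apart. Effects given at 54 μM; values are averages of two to six experiments.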"}, "[2]": {"species": "Cavia porcellus", "assay": "Phosphoinositide breakdown in guinea pig brain synaptoneurosomes.", "set-up": "concentration or dose not given beside the values", "outline": "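Guinea pig cerebral cortex synaptoneurosomes (~1 mg protein per tube) were labelled 60 min at 37 °C with 1 μM [3H]inositol in Krebs-Henseleit buffer (pH 7.4). LiCl was added, and agents were added 10 min later for 90 min at 37 °C under O2-CO2. [3H]inositol 1-phosphate was isolated by anion exchange and counted. Results are percent of control, means ± SEM (n = 3) or single values at 10 μM.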"}, "[3]": {"species": "Cavia porcellus", "assay": "Cardiotonic activity was measured in guinea pig atria at 18 uM concentration; Ranking", "outline": "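Isolated spontaneously beating atria held at 37 °C in Tyrode's solution gassed with 95:5 O2-CO2, equilibrated at least 1 h. Alkaloid was added serially in methanol, at least 10 min apart, to build cumulative dose-response curves. Rate and force of spontaneous contractions were recorded. Values are averages of two to six experiments.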"}, "[4]": {"species": "Cavia porcellus", "assay": "Cardiotonic activity was measured in guinea pig atria at 54 uM concentration; Ranking -", "outline": "as §1"}, "[5]": {"species": "Mus musculus", "assay": "Phosphoinositide (PI) breakdown was measured in mouse atria at 10 uM", "outline": "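Male mouse (20-25 g) right and left atria were prelabelled for 60 min at 37 °C in Krebs-Henseleit buffer (pH 7.4) with 1 μM [3H]inositol. LiCl (10 mM final) was added, and agents were added 15 min later at 10 μM for 30 min at 37 °C. [3H]inositol phosphates in the TCA extract were separated by anion exchange. Results are percent of control, two to four determinations ± SEM.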"}, "[6]": {"species": "Cavia porcellus", "assay": "Specific sodium influx was measured in guinea pig brain synaptoneurosomes at 100 uM concentration (10s of incubation)"}},
  "data": [
    {"smiles": "CC[C@@H](O)/C(C)=C/C[C@@H](C)/C=C1\\CN2CCC[C@H]2[C@@](C)(O)[C@@H]1O", "values": [
      {"measurement": "Activity", "setting": "[1]", "value": "Ranking"},
      {"measurement": "Activity", "setting": "[2]", "value": 137, "unit": "%"}
    ]},
    {"smiles": "CC[C@H](O)/C(C)=C/C[C@@H](C)/C=C1\\CN2CCC[C@H]2[C@@](C)(O)[C@@H]1O", "values": [
      {"measurement": "Activity", "setting": "[2]", "value": 275, "unit": "%"},
      {"measurement": "Activity", "setting": "[3]", "value": "Ranking"}
    ]},
    {"smiles": "CC[C@H](O)/C(C)=C/C[C@@H](C)/C=C1\\CN2CCC[C@H]2[C@@](C)(O)C1", "values": [
      {"measurement": "Activity", "setting": "[1]", "value": "Ranking"}
    ]},
    {"smiles": "C[C@@H](/C=C1\\CN2CCC[C@H]2[C@@](C)(O)C1)CCOCc1ccccc1", "values": [
      {"measurement": "Activity", "setting": "[4]", "value": "Ranking -"},
      {"measurement": "Activity", "setting": "[2]", "value": 102, "unit": "%"}
    ]},
    {"smiles": "CCC[C@H](C)/C=C1\\CN2CCC[C@H]2[C@@](C)(O)[C@H]1O", "values": [
      {"measurement": "Activity", "setting": "[4]", "value": "Ranking -"},
      {"measurement": "Activity", "setting": "[2]", "value": 116, "unit": "%"}
    ]},
    {"smiles": "C[C@H](/C=C1\\CN2CCC[C@H]2[C@@](C)(O)C1)CCO", "values": [
      {"measurement": "Activity", "setting": "[4]", "value": "Ranking -"},
      {"measurement": "Activity", "setting": "[2]", "value": 115, "unit": "%"}
    ]},
    {"smiles": "CCC(O)/C(C)=C/C[C@@H](C)/C=C1\\CN2CCC[C@H]2[C@@](C)(O)C1", "note": "(stereo not given in full)", "values": [
      {"measurement": "Activity", "setting": "[1]", "value": "Ranking"},
      {"measurement": "Activity", "setting": "[5]", "value": 114, "unit": "%"},
      {"measurement": "Activity", "setting": "[2]", "value": 172, "unit": "%"},
      {"measurement": "Activity", "setting": "[6]", "value": "0.72 nM (mg of protein)-1"}
    ]},
    {"smiles": "C=CCCCC/C=C1\\CN2CCC[C@H]2[C@@](C)(O)C1", "values": [
      {"measurement": "Activity", "setting": "[4]", "value": "Ranking -"},
      {"measurement": "Activity", "setting": "[2]", "value": 112, "unit": "%"}
    ]},
    {"smiles": "CC(O)CC[C@@H](C)/C=C1\\CN2CCC[C@H]2[C@@](C)(O)C1", "note": "(stereo not given in full)", "values": [
      {"measurement": "Activity", "setting": "[1]", "value": "Ranking"},
      {"measurement": "Activity", "setting": "[2]", "value": 129, "unit": "%"}
    ]},
    {"smiles": "C/C(=C\\C[C@@H](C)/C=C1\\CN2CCC[C@H]2[C@@](C)(O)C1)[C@@H](O)[C@@H](C)O", "values": [
      {"measurement": "Activity", "setting": "[5]", "value": 150, "unit": "%"},
      {"measurement": "Activity", "setting": "[2]", "value": 280, "unit": "%"},
      {"measurement": "Activity", "setting": "[6]", "value": "3.05 nM (mg of protein)-1"}
    ]},
    {"smiles": "C[C@]1(O)C/C(=C/CCCCCCO)CN2CCC[C@H]21", "values": [
      {"measurement": "Activity", "setting": "[4]", "value": "Ranking -"},
      {"measurement": "Activity", "setting": "[2]", "value": 122, "unit": "%"}
    ]},
    {"smiles": "C/C(=C\\C[C@H](C)/C=C1\\CN2CCC[C@H]2[C@@](C)(O)C1)[C@@H](O)[C@@H](C)O", "values": [
      {"measurement": "Activity", "setting": "[1]", "value": "Ranking"},
      {"measurement": "Activity", "setting": "[2]", "value": 110, "unit": "%"}
    ]},
    {"smiles": "CCC[C@@H](C)/C=C1\\CN2CCC[C@H]2[C@@](C)(O)[C@@H]1O", "values": [
      {"measurement": "Activity", "setting": "[1]", "value": "Ranking"},
      {"measurement": "Activity", "setting": "[2]", "value": 138, "unit": "%"}
    ]},
    {"smiles": "CCCC[C@@H](C)/C=C1\\CN2CCC[C@H]2[C@@](C)(O)C1", "values": [
      {"measurement": "Activity", "setting": "[4]", "value": "Ranking -"},
      {"measurement": "Activity", "setting": "[2]", "value": 132, "unit": "%"}
    ]},
    {"smiles": "C/C(=C\\C[C@@H](C)/C=C1\\CN2CCC[C@H]2[C@@](C)(O)[C@@H]1O)[C@@H](O)[C@@H](C)O", "values": [
      {"measurement": "Activity", "setting": "[2]", "value": 304, "unit": "%"},
      {"measurement": "Activity", "setting": "[3]", "value": "Ranking"}
    ]},
    {"smiles": "C/C(=C\\C[C@@H](C)/C=C1\\CN2CCC[C@H]2[C@@](C)(O)C1)[C@@H](O)[C@H](C)O", "values": [
      {"measurement": "Activity", "setting": "[1]", "value": "Ranking"}
    ]},
    {"smiles": "C[C@@H](/C=C1\\CN2CCC[C@H]2[C@@](C)(O)C1)CCO", "values": [
      {"measurement": "Activity", "setting": "[4]", "value": "Ranking -"},
      {"measurement": "Activity", "setting": "[2]", "value": 110, "unit": "%"}
    ]},
    {"smiles": "CCC(=O)/C(C)=C/C[C@@H](C)/C=C1\\CN2CCC[C@H]2[C@@](C)(O)C1", "values": [
      {"measurement": "Activity", "setting": "[4]", "value": "Ranking -"},
      {"measurement": "Activity", "setting": "[2]", "value": 109, "unit": "%"}
    ]},
    {"smiles": "C/C(=C\\C[C@@H](C)/C=C1\\CN2CCC[C@H]2[C@@](C)(O)C1)[C@H](O)[C@H](C)O", "values": [
      {"measurement": "Activity", "setting": "[1]", "value": "Ranking"},
      {"measurement": "Activity", "setting": "[2]", "value": 129, "unit": "%"}
    ]},
    {"smiles": "CCC(OC)/C(C)=C/C[C@@H](C)/C=C1\\CN2CCC[C@H]2[C@@](C)(O)C1", "note": "(stereo not given in full)", "values": [
      {"measurement": "Activity", "setting": "[5]", "value": 92, "unit": "%"},
      {"measurement": "Activity", "setting": "[4]", "value": "Ranking -"},
      {"measurement": "Activity", "setting": "[2]", "value": 118, "unit": "%"},
      {"measurement": "Activity", "setting": "[6]", "value": "0.29 nM (mg of protein)-1"}
    ]},
    {"smiles": "C/C(=C\\C[C@@H](C)/C=C1\\CN2CCC[C@H]2[C@@](C)(O)[C@H]1O)[C@@H](O)[C@@H](C)O", "values": [
      {"measurement": "Activity", "setting": "[1]", "value": "Ranking"},
      {"measurement": "Activity", "setting": "[2]", "value": 176, "unit": "%"}
    ]}
  ]
}
